These results are taken from the EternaBench riboswitch data.

Usually apparent Kd stands for the concentration giving half-maximal binding under the conditions of the assay.

In the data set the test system is MS2 coat protein. Nature of the data set: apparent Kd, MS2 coat protein; higher = weaker binding; RNA-MaP array; FMN 200 µM where present. In short, it runs like this: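 Stalled E. coli RNA polymerase transcribed each design on Illumina sequencing-chip clusters. The clusters were titrated with SNAP-549-labelled MS2 coat protein, starting at 0.7 or 1.5 nM and doubling up to 3 µM, first without ligand and then with constant ligand, in 100 mM Tris-HCl pH 7.5, 80 mM KCl, 4 mM MgCl2, BSA, DTT, yeast tRNA and Tween-20. Green signal was normalised to red-channel RNA signal and to the control-cluster median Fmax. The apparent Kd is the median of filtered binding-curve fits made for each cluster.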

The mark [1] stands for this setting: designed as: OFF switch for flavin mononucleotide, no ligand.
[2] abbreviates: ligand present: flavin mononucleotide, designed as: OFF switch for flavin mononucleotide.
Where [3] appears, read: designed as: ON switch for flavin mononucleotide, no ligand.
The mark [4] stands for this setting: ligand present: flavin mononucleotide, designed as: ON switch for flavin mononucleotide.

For the sequence “UAAUUGUGAGGAUAUUCGUUUUUCUCGGAGACGAGAAGAACGGAGAAGGCACAUGAGGAUCACCCAUGUUCCUU”, the “apparent Kd” value is, setting by setting: under setting [1], 18 nM; under setting [2], 91.7 nM.
Consider “AUGUGACGGUGCGCAUGUGGACGGAGAAGGCAGACAUGAGGAUCACCCAUGUGAGCCUGCUAUUCUGAGGAUAUCCGUUCGCAC”, for which the “apparent Kd” value is 31.7 nM under setting [1] and 158 nM under setting [2].
As to “GUAGCUAUCGGAGGAUAUUCAUACCGGAAACGGACAUGAGGAUCACCCAUGUGGCGAAAGCCUUUGGAGAAGGCCGAUAGCUAC”, the “apparent Kd” value runs as follows: under setting [3], 3.56 nM; under setting [4], 3.33 nM.
On to “CUGAGCAAUGUAGGAUAUCGACUGGAAUACAGUCGAGAAGGACAUGAGGAUCACCCAUGUAAAUGAGUGAAUAAUAAAGCUCAG”, for which the “apparent Kd” value under setting [1] amounted to 735 nM and the “apparent Kd” value under setting [2] stood at 345 nM.
On to “GGUACUCAAAGAGUACUUGGUCGAACAUGAGGAUCACCCAUGUAGGAUAUACAAAGCAAGAAGUAGUAGAAGGACAUGUGCAGC”, for which the “apparent Kd” value runs as follows: under setting [1], 12.9 nM; under setting [2], 16.2 nM.
The corresponding values for “AAACCGCAAGGAUAUUGUGGCGCUGACAUGAGGAUCACCCAUGUGGUGCUAGUCCCGCUGCGAGAAGGUGUGUAAA” are 12.4 nM and 26.8 nM.
Consider “UCUUAUUGCAAGGAUAUGCUUUUUAUUUCUUUUGCAGAAGGUGCAACAUGAGGAUCACCCAUGUUUCCGGGUAU”, for which the “apparent Kd” value is, setting by setting: under setting [1], 24.1 nM; under setting [2], 59.5 nM.
As for “GUCGGAAACGACAAUGAUAGGACUGAGGAUAUACAUAAAUAAUCCUCUACAUGAGGAUCACCCAUGUAGAAGGCAGUCCUAUCU”, the “apparent Kd” value was 19 nM under setting [1] and 24.6 nM under setting [2].
For the sequence “UUAGAGGAUUAAGGAUAUGCAGAGAGAUUAUGCGCGUCGCGCACAUGAGGAUCACCCAUGUAAGAGCAGAAGGUAACUAUGAUC”, the “apparent Kd” value runs as follows: under setting [1], 22.8 nM; under setting [2], 16.4 nM.
Turning to “CUCCUCGAAGGAUAUACUGUGGAUCAUAAGUCAGGGAGGUUACAUGAGGAUCACCCAUGUAGAAGGUCGAGGUG”, the “apparent Kd” value is, setting by setting: under setting [1], 67.2 nM; under setting [2], 428 nM.
Take “ACGGCAAUCGAAGGAUAUGGUUACAUGAGGAUCACCCAUGUCUAGGGUCUAAUUAGGUAUAACUACCAGAAGGUCGAAGGCCUA”: the “apparent Kd” value reads like this: under setting [1], 67.6 nM; under setting [2], 72.5 nM.
The corresponding values for “GUGUACAGAGGAUAUGCACGAGUAGUUACGAAAGUAACUGCACAUGAGGAUCACCCAUGUAGAAGGCUGUACAC” are 17.9 nM and 16.7 nM.
In the case of “CCAGAGAUAUGAGGAUAUCGAGUGGAUAACACUCGAGAAGGCAUGUGAAAACAUGAGGAUCACCCAUGUAUGAUCUACUCUGGA”, the “apparent Kd” value runs as follows: under setting [3], 50.6 nM; under setting [4], 23.8 nM.
With “GUCAGCUCGUGAGGAUAUACAUGUGCUGGAAACAGCACUAUUAAGAUCACAUGAGGAUCACCCAUGUAGAAGGCACGAGCUGAU”, the “apparent Kd” value under setting [1] was found to be 47.3 nM and the “apparent Kd” value under setting [2] was found to be 630 nM.
“AUCAGCUCGUCAGGAUAUACGUCACUGCGUCAGCAGUGUGGUAAGAUCACAUGAGGAUCACCCAUGUAGAAGGGACGAACUGAU”: the “apparent Kd” value is 13.6 nM under setting [1] and 292 nM under setting [2].
Take “GUACGUGGACAGAAGGCGACAUGAGGAUCACCCAUGUUGGCUCGGGUAUGACCAAUCCGCAUGAUCGAGGAUAUGUCUGCGGGC”: the “apparent Kd” value is, setting by setting: under setting [1], 199 nM; under setting [2], 14.8 nM.
On to “GUCAUCUCAUGAGGAUAUGCUCGGGUUUCCCGAGCAGAAGGCAUGUCAUACAUGAGGAUCACCCAUGUUGACAUUAAGAUUGUA”, for which the “apparent Kd” value is, setting by setting: under setting [3], 4.78 nM; under setting [4], 5.04 nM.
Regarding “CCGGAUAUGCAGGAUAUCGUAUCGGAUACGAUACGAGAAGGGUAUACAUGAGGAUCACCCAUGUGUCCUACCGG”, the “apparent Kd” value by setting is: under setting [1], 22.8 nM; under setting [2], 31.5 nM.
Turning to “GUGCUUGUCGGAGGAUAUGGUUACAUGAGGAUCACCCAUGUUAUGCUUGGUUACUUGUUUAGUUUCCAGAAGGUCGGUUGGUUG”, the “apparent Kd” value under setting [1] was determined as 61.1 nM and the “apparent Kd” value under setting [2] worked out at 71.2 nM.
“CGAUAUAUGAAGGGCGAAAACGCACAUGAGGAUCACCCAUGUAGAAGGCGAUCCGCAACGCGGAUCGAGGAUAUAUAGUAUACA”: the “apparent Kd” value came out at 21.1 nM under setting [1] and 23 nM under setting [2].
For “AUCAGCUCGUCAGGAUAUACGUCACUGCGUCCGCAGUGUGGUAAGAUCACAUGAGGAUCACCCAUGUAGAAGGGACGAGCUGAU”, the “apparent Kd” value was found to be 13.8 nM under setting [1] and 264 nM under setting [2].
The like results for “CCAUGACAAAGUCAUGGAAUACGAACAUGAGGAUCACCCAUGUAGGAUAUGCUACUCAAAGAGUAGCAGAAGGACAUGUGUCUU” were, in that order, 29.9 nM and 156 nM.
For “CGUUGAUGAGGAUAUCGAUGUUAGUACAUGAGGAUCACCCAUGUUAUCCAAGUGUCGGAUCGAGAAGGUAUUGGAC”, the “apparent Kd” value under setting [1] stood at 320 nM and the “apparent Kd” value under setting [2] was 306 nM.
Regarding “UAAUCUCAGAUAGGAUAUAUAGGAUGAUUUAAGACCGAACAUGAGGAUCACCCAUGUGAUUAUUUGUAGAAGGAUCAAUGACCC”, the “apparent Kd” value reads like this: under setting [3], 72.4 nM; under setting [4], 79.2 nM.
Take “AAGUCAGCAGGAUAUGCGAUGUUGGGCUAGGUAGCGUGACCACAUGAGGAUCACCCAUGUAGAAGGGCUGGCUA”: the “apparent Kd” value under setting [1] came out at 33.4 nM and the “apparent Kd” value under setting [2] is 34.4 nM.
In the case of “UUUUUGUGAGGAUAUGCAAUAUCUUCUAUUUAUUAUUAAUUGCAGAAGGCACAUGAGGAUCACCCAUGUAUUUU”, the “apparent Kd” value is, setting by setting: under setting [1], 19.2 nM; under setting [2], 24.2 nM.
Turning to “UUUAAUUUAAUUAAGAUCACAUGAGGAUCACCCAUGUAUAUAUAGGAUAUCAGCUCGAAUAGAGCUGAGAAGGAUAUAUACAUA”, the “apparent Kd” value came to 69.3 nM under setting [1] and 36.2 nM under setting [2].
For the sequence “GUGCAUUCGUAGAAGGGUGACAUGAGGAUCACCCAUGUGCGCUGGGCUCGGGAUGCAUCAGCGCCACAGGAUAUACGAAGCACC”, the “apparent Kd” value under setting [3] is 117 nM and the “apparent Kd” value under setting [4] is 106 nM.
For “GCAUCCAUAGUGAGGAUAUACCUCUGGAUACAUAGGUAGAAGGCACAUGAGGAUCACCCAUGUUCCUAGGAUGC”, the “apparent Kd” value was 20.2 nM under setting [1] and 40.1 nM under setting [2].
As to “GCUCGGCCAAAAUAAAACGACGCGAAGGAUAUACACCUGGGUACUCCUACAUGAGGAUCACCCAUGUAGAAGGUCGCGGGCUUG”, the “apparent Kd” value by setting is: under setting [1], 45 nM; under setting [2], 46.4 nM.
On to “UAAAUGUGAGGAUAUUCGAUUAACUCGGAGACGAGUUGAUCGGAGAAGGCACAUGAGGAUCACCCAUGUUCCUU”, for which the “apparent Kd” value under setting [1] amounted to 24.8 nM and the “apparent Kd” value under setting [2] was determined as 232 nM.
Take “GUAGCUAACGGAGGAUAUUCAUACCGGAAACGGACAUGAGGAUCACCCAUGUGGCGAAAGCCAUGGGAGAAGGCCGUUAGCUAC”: the “apparent Kd” value under setting [3] was 918 nM and the “apparent Kd” value under setting [4] is 147 nM.
For the sequence “CUUUUGUGAGGAUAUUCGUAGUAAAUGAAUAAAAUUAUUACGGAGAAGGCACAUGAGGAUCACCCAUGUUCCUC”, the “apparent Kd” value is, setting by setting: under setting [1], 42.2 nM; under setting [2], 343 nM.
For the sequence “GCAGGUCGGAAGGAUAUGAAUCUGCUCGCAGUUUCAGAAGGUCUGACAUGAGGAUCACCCAUGUUGGGCGCAUC”, the “apparent Kd” value reads like this: under setting [1], 56.5 nM; under setting [2], 236 nM.
The corresponding values for “CGGCGGAAAGGAUAUGCAGUUAUAUCAAAAUGUGGGCCACGACAUGAGGAUCACCCAUGUAGAAGGUUCAGCCG” are 16 nM and 13.4 nM.
The like results for “AUUUUUAAGGUAGGAUAUAGUAUAAUGGUUUAAUUAGAAGGAUCUCACAUGAGGAUCACCCAUGUAAUAGGAUUACCCAUGUAU” were, in that order, 38.8 nM and 26.8 nM.
The corresponding values for “AAUGUUUUCAUAGGAUAUUGACUUUUAUUUAUUCAAGAAGGAUGAUAACAUGAGGAUCACCCAUGUUAAAAUGGAUUAACUAGU” are 16.1 nM and 26.6 nM.
As for “UUAUUUAUACAAGGAUAUCUAUUGUUAAUUCGACUUACAUGAGGAUCACCCAUGUUUUUAUGUUUAGAGAAGGUGUAUUUUCAG”, the “apparent Kd” value stood at 90.4 nM under setting [3] and 51.9 nM under setting [4].
Consider “GCGAAGAACGAGAAGGCCACUACAUGAGGAUCACCCAUGUCGUGGAGUAUUGGAGGAUAUCGAUCGGCGUCUCAUGAGGACAUA”, for which the “apparent Kd” value turned out to be 5.73 nM under setting [1] and 5.61 nM under setting [2].
The like results for “ACAUGAGGAUCACCCAUGUAAUGAUGGGUACUAUAUUAUUCGUAGGAUAUCGUUGUUAGUUUGUGCGAGAAGGACGAUUGCUUU” were, in that order, 871 nM and 1060 nM.
The corresponding values for “GGUUGGCGAGGAUAUACAUGAGGAUCACCCAUGUGAGAGAAAAAAGUGAGAACGAAAAGUAGAAGGCGCUGACG” are 43.5 nM and 176 nM.
Consider “UGAUCGAGAGAUCUUAGAUUCUGGUAGGAUAUACAUUAUAGAAGUUAUACAUGAGGAUCACCCAUGUAGAAGGACUAGAGUCUA”, for which the “apparent Kd” value under setting [1] worked out at 5.73 nM and the “apparent Kd” value under setting [2] stood at 7.54 nM.
As for “CCCACGAAAGUCGAACGAUGAUGGAGAAGGACAAUAACAUGACAUGAGGAUCACCCAUGUGCCAUGUAGGAUAUCCAUCAUGGG”, the “apparent Kd” value by setting is: under setting [1], 7.49 nM; under setting [2], 6.78 nM.
As to “GUCAGCUCGUGAGGAUAUACAACACUGCUUCGGCAGUGUAUUAAGGUCACAUGAGGAUCACCCAUGUAGAAGGCACGAGCUGAU”, the “apparent Kd” value under setting [1] turned out to be 8.12 nM and the “apparent Kd” value under setting [2] was found to be 105 nM.
“UGUCGGAGCAGAGGAUAUUACAUGAGGAUCACCCAUGUAUGAACCAAUAGCUGGCAACAGCAAUGUAAGAAGGCUGCUCCGACA”: the “apparent Kd” value was 12.8 nM under setting [1] and 168 nM under setting [2].
For the sequence “AACGUCCUAGGAUAUACGCUGGGACUCGCCAUGUGGGCCCUACAUGAGGAUCACCCAUGUAGAAGGAGGACAUG”, the “apparent Kd” value under setting [1] is 19.5 nM and the “apparent Kd” value under setting [2] was 12.9 nM.
As to “AAUACUUAGUAAGGAUAUACUAGCGAUUAGCUUGUAGAAGGUACAGUCUUAUGUAUAACAUGUUAACAUGAGGAUCACCCAUGU”, the “apparent Kd” value came out at 67.2 nM under setting [3] and 35.1 nM under setting [4].
As for “AUUUUUUGUCAUGUACAUGAGGAACAUGAGGAUCACCCAUGUAGAAGGAAUUUUUUUAAGUUUAGUUAGGAUAUACAUAUAUUU”, the “apparent Kd” value amounted to 53.9 nM under setting [1] and 30 nM under setting [2].
